Tests used:
Rattus norvegicus [1] = species on record: Rattus norvegicus; assay: Toxicity in Sprague-Dawley rat assessed as ability to use limbs at 0.5 mg/joint measured on day 56; type: organism-based; settings: in vivo, other
Rattus norvegicus [2] = assay: Toxicity in Sprague-Dawley rat assessed as adverse effects at 0.5 mg/kg, ia measured after 48 hrs; type: organism-based; parameters: dose 0.5 mg/kg; settings: in vivo, other
[3] = target: Matrix metalloproteinase-9 (Homo sapiens, UniProt P14780); assay: Inhibition of human recombinant MMP9 using MCA-Pro-Leu-Gly-Leu-Dpa-Ala-Arg-NH2.AcOH as substrate preincubated for 10 mins measured by fluorescence analysis
Chain of Matrix metalloproteinase-9 (P14780 whole entry, the tested form may be a part): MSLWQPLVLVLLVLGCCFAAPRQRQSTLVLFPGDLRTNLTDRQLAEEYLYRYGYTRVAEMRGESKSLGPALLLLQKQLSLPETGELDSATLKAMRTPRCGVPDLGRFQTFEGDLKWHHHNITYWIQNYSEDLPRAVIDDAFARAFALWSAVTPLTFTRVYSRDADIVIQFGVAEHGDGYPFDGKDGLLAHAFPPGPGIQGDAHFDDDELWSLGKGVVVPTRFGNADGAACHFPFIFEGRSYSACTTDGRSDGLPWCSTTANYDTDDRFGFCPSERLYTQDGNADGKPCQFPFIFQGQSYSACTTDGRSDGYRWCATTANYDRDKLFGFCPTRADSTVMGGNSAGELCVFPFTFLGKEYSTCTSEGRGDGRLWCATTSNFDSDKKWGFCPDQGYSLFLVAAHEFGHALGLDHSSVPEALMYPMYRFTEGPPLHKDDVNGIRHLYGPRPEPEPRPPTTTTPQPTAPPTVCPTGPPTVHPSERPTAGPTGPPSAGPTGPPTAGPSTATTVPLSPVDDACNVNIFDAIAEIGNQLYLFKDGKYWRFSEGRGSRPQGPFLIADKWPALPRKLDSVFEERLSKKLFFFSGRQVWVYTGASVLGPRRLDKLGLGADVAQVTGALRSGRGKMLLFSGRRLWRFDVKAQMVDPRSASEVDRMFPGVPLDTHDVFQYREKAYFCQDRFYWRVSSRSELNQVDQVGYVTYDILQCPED
Summary of the method: (§1)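 Catalytic domains of recombinant human MMPs were assayed with fluorogenic OmniMMP substrate in 50 mM Tris-HCl pH 7.5, 150 mM NaCl, 5 mM CaCl₂, 0.05% Brij-35. Enzyme was 1–10 nM and substrate 4–10 μM, optimized per assay. Enzyme was preincubated 10 min with varying inhibitor concentrations, and IC50 was calculated from runs done at least in duplicate.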

[4] = Metabolic stability in human microsomes assessed as unmetabolized compound after 60 mins; type: ADME, Microsome; settings: read-out: Stability
[5] = Metabolic stability in rat microsomes assessed as unmetabolized compound after 60 mins; type: ADME, Microsome; settings: read-out: Stability
[6] = Drug uptake in Sprague-Dawley rat cartilage at 0.5 mg/joint measured after 21 days; type: ADME, tissue-based, Cartilage tissue; settings: read-out: Drug uptake
Rattus norvegicus [7] = species on record: Rattus norvegicus; assay: Chondroprotective activity in Sprague-Dawley rat cartilage assessed as inhibition of MMP13-mediated C1,C2 release at 0.5 mg/joint, ia measured on day 21 by ELISA; type: functional
Summary of the method: (§2)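 Male Sprague-Dawley rats (175−200 g, three per group) received one IA injection of 50 μL PBS holding 10 mg/mL suspension (sonicated, vortexed) into right knee. They were killed at 1, 7, 14 or 21 days, and tibial cartilage was collected. Cartilage was then challenged with 10 μg/mL APMA-activated human MMP-13 for 24 h at 37 °C in Tris pH 7.5. The reaction was stopped with 10 mM EDTA, and released C1,2C was measured by ELISA. Vehicle cartilage incubated with or without MMP-13 defined 100% and 0%.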

[8] = target: 72 kDa type IV collagenase (Homo sapiens, UniProt P08253); assay: Inhibition of human recombinant MMP2 using MCA-Pro-Leu-Gly-Leu-Dpa-Ala-Arg-NH2.AcOH as substrate preincubated for 10 mins measured by fluorescence analysis; summary of the method: as §1
Chain of 72 kDa type IV collagenase (P08253 whole entry): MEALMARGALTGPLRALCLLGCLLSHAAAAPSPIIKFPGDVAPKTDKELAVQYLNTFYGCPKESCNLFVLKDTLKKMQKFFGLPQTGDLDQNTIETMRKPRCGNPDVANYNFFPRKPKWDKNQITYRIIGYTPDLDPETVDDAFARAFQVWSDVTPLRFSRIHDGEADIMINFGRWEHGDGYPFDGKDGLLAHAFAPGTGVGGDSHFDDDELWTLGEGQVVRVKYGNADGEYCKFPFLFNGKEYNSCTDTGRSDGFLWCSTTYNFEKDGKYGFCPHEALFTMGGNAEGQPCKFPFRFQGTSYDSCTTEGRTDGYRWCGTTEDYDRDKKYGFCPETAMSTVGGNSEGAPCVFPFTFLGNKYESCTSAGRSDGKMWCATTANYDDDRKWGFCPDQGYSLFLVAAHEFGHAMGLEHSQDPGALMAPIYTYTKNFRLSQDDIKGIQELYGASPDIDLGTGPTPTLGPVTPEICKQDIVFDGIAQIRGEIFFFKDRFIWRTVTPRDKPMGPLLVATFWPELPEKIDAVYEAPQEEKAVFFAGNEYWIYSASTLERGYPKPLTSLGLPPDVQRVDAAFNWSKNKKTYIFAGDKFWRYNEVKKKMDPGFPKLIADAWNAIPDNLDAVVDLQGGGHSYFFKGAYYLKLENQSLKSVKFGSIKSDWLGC

[9] = Drug uptake in Sprague-Dawley rat synovial lavage at 0.5 mg/joint measured after 21 days; type: ADME; settings: read-out: Drug uptake
Rattus norvegicus [10] = assay: Toxicity in Sprague-Dawley rat assessed as adverse effects at 0.5 mg/kg, ia measured after 3 weeks; type: organism-based; parameters: dose 0.5 mg/kg; settings: in vivo, other, 504 h
Rattus norvegicus [11] = species on record: Rattus norvegicus; assay: Toxicity in Sprague-Dawley rat assessed as impaired use of limbs at 0.5 mg/joint measured on day 56; type: organism-based; settings: in vivo, other
Matrilysin = target: T1, Matrilysin (Homo sapiens, UniProt P09237); assay: Inhibition of human recombinant MMP7 using MCA-Pro-Leu-Gly-Leu-Dpa-Ala-Arg-NH2.AcOH as substrate preincubated for 10 mins measured by fluorescence analysis; summary of the method: as §1
T1 sequence (P09237 whole entry): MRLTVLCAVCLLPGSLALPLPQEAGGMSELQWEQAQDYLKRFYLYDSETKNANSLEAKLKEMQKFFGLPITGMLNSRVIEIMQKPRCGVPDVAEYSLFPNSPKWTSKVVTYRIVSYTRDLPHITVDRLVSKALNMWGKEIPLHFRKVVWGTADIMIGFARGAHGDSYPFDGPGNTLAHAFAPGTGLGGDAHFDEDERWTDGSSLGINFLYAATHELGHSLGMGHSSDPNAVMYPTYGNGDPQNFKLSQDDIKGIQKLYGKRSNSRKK

Rattus norvegicus [12] = species on record: Rattus norvegicus; assay: Chondroprotective activity in Sprague-Dawley rat cartilage assessed as inhibition of MMP13-mediated C1,C2 release at 0.5 mg/joint, ia measured on day 7 by ELISA; type: functional; summary of the method: as §2
Rattus norvegicus [13] = species on record: Rattus norvegicus; assay: Chondroprotective activity in Sprague-Dawley rat cartilage assessed as inhibition of MMP13-mediated C1,C2 release at 0.5 mg/joint, ia measured after 24 hrs by ELISA; type: functional; summary of the method: as §2
Rattus norvegicus [14] = species on record: Rattus norvegicus; assay: Chondroprotective activity in Sprague-Dawley rat cartilage assessed as inhibition of MMP13-mediated C1,C2 release at 0.5 mg/joint, ia measured on day 14 by ELISA; type: functional; summary of the method: as §2
Rattus norvegicus [15] = assay: Toxicity in Sprague-Dawley rat assessed as joint irritation at 0.5 mg/kg, ia measured after 3 weeks; type: organism-based; parameters: dose 0.5 mg/kg; settings: in vivo, other, 504 h
[16] = target: Disintegrin and metalloproteinase domain-containing protein 17 (Homo sapiens, UniProt P78536); assay: Inhibition of human recombinant TACE using MCA-Pro-Leu-Ala-Gln-Ala-Val-Dpa-Arg-Ser-Ser-Ser-Arg-NH2 as substrate preincubated for 10 mins measured by fluorescence analysis
Chain of Disintegrin and metalloproteinase domain-containing protein 17 (P78536 whole entry, the tested form may be a part): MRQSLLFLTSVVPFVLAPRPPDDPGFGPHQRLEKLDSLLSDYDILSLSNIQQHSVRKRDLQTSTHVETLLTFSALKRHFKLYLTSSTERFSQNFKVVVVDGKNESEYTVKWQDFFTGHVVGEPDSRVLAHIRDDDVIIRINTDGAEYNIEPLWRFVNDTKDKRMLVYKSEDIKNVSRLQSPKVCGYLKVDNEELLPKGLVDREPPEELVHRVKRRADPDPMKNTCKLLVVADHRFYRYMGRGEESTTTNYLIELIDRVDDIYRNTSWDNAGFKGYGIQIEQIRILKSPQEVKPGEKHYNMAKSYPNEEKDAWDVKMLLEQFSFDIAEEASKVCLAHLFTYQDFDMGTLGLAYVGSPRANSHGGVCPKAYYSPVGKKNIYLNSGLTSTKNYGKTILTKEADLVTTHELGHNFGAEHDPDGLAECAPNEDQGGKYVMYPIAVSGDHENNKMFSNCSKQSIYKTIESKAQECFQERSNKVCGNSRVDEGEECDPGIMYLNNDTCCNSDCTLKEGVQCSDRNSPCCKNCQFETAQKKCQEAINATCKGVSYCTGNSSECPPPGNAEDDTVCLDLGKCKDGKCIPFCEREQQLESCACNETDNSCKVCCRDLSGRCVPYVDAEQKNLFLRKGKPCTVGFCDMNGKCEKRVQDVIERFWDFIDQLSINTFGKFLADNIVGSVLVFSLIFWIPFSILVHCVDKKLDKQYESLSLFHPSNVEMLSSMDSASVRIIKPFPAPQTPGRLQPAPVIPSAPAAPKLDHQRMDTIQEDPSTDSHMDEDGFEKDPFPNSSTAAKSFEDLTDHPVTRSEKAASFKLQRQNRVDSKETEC
Summary of the method: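 Recombinant human TACE was assayed with its fluorogenic peptide substrate in 25 mM Tris-HCl pH 9, 1.25 μM Zn(OAc)₂, 0.005% Brij-35. Enzyme was 1–10 nM and substrate 4–10 μM. Enzyme was preincubated 10 min with varying inhibitor concentrations, and IC50 came from at least duplicate runs.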

**Q.** Which Activity (Rattus norvegicus [1]) does the source give for `Cc1c(C(=O)O)ccc2c1CC[C@@H]2NC(=O)c1cc(C(=O)NCc2ccc3c(c2)NC(=O)CO3)nc2ccnn12` here?
**A.** The Activity was “Non-toxic”.

**Q.** And the Activity (Rattus norvegicus [2])?
**A.** Its Activity is “Non-toxic”.

**Q.** What about the IC50 [3] of the same compound?
**A.** Its IC50 is over 20 µM.

**Q.** What about the remaining at 1 h [4] of the same compound?
**A.** The remaining at 1 h was 96%.

**Q.** What about the remaining at 1 h [5] of the same compound?
**A.** The remaining at 1 h was 95%.

**Q.** What about the concentration at 504 h [6] of the same compound?
**A.** The concentration at 504 h was 4090 nM.

**Q.** And the “inhibition (INH)” value (Rattus norvegicus [7])?
**A.** Its value is 100%.

**Q.** And the IC50 [8]?
**A.** Its IC50 is over 20 µM.

**Q.** What about the concentration at 504 h [9] of the same compound?
**A.** The concentration at 504 h was 300 nM.

**Q.** And the Activity (Rattus norvegicus [10])?
**A.** The Activity was “Non-toxic”.

**Q.** What about the Activity (Rattus norvegicus [11]) of the same compound?
**A.** The Activity was “Non-toxic”.

**Q.** What about the IC50 (Matrilysin) of the same compound?
**A.** The IC50 was over 20 µM.

**Q.** And the “inhibition (INH)” value (Rattus norvegicus [12])?
**A.** The value was 100%.

**Q.** And the “inhibition (INH)” value (Rattus norvegicus [13])?
**A.** The value was 100%.

**Q.** What about the “inhibition (INH)” value (Rattus norvegicus [14]) of the same compound?
**A.** Its value is 100%.

**Q.** And the Activity (Rattus norvegicus [15])?
**A.** The Activity was “Non-toxic”.

**Q.** What about the IC50 [16] of the same compound?
**A.** The IC50 was over 20 µM.

Reference: ChEMBL document CHEMBL2046313, “Discovery and evaluation of a non-Zn chelating, selective matrix metalloproteinase 13 (MMP-13) inhibitor for potential intra-articular treatment of osteoarthritis” (J Med Chem, 2012)
